Measurements published in ChEMBL document CHEMBL1121994, “Ammonium 7H-purin-6-yl 1-Thio-beta-D-glucopyranosiduronate, a latent, selective anticancer agent” (J Med Chem, 1982).

Key:
Assay type in all cases: ADME
[1] = Maximum velocity was determined at pH 3.38
In short: (§1)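 Bovine β-glucuronidase in 0.1 M potassium acetate buffer, μ = 0.1 M (KCl), 30 °C. Substrate 4.0×10⁻⁴ to 4.8×10⁻³ M final. Enzyme (30 FU; 42 000 FU when substrate was given in Me₂SO) was added after 20 min; at pH 3.38 the substrate was also added after 20 min. Initial rates came from ΔA/min at 324 nm (Δε = 2×10⁴ M⁻¹cm⁻¹), in duplicate. Vmax was normalized per Fishman unit.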

[2] = Maximum velocity was determined at pH 4.7; in short: as §1
[3] = organism: Bos taurus; assay: Michaelis constant for hydrolysis catalyzed by Bovine Liver beta-Glucuronidase at pH 4.7; details: cattle; in short: as §1
[4] = organism: Bos taurus; assay: Michaelis constant for hydrolysis catalyzed by Bovine Liver beta-Glucuronidase at pH 4.40; details: cattle, pH 4.4; in short: as §1
[5] = organism: Bos taurus; assay: Michaelis constant for hydrolysis catalyzed by Bovine Liver beta-Glucuronidase at pH 3.38; details: cattle; in short: as §1
[6] = Maximum velocity was determined at pH 5.58; in short: as §1
[7] = Maximum velocity was determined at pH 4.40; details: pH 4.4; in short: as §1
[8] = organism: Bos taurus; assay: Michaelis constant for hydrolysis catalyzed by Bovine Liver beta-Glucuronidase at pH 5.58; details: cattle; in short: as §1
[9] = Maximum velocity was determined at pH 4.4; in short: as §1

## N.O=C(O)C1OC(Sc2[nH]cnc3ncnc2-3)C(O)C(O)C1O (stereo unspecified)
[1]
  Vmax: 3.73e-8
[2]
  Vmax: 3.92e-8
[3]
  Vmax / Km: 0.000297
[4]
  Vmax / Km: 0.000409
[5]
  Vmax / Km: 0.000659
[6]
  Vmax: 2.18e-8
[7]
  Vmax: 3.95e-8
[8]
  Vmax / Km: 0.0000951

## NC(=O)C1OC(Sc2[nH]cnc3ncnc2-3)C(O)C(O)C1O (stereo unspecified)
[1]
  Vmax: 7.85e-11
[2]
  Vmax: 9.85e-11
[3]
  Vmax / Km: 1.06e-8
[4]
  Vmax / Km: 1.06e-8
[9]
  Vmax: 1.24e-10
[5]
  Vmax / Km: 8.8e-9
[6]
  Vmax: 8.8e-11
[8]
  Vmax / Km: 1.04e-8
